From publication PMC4242840 (The Journal of Cell Biology, 2014)
Entries after “also recorded” stand apart in the source; their conditions may differ.

How the values were obtained:
[1] = molecular target: T1, Rsa4 β-propeller (Rsa4Δ136) (S. cerevisiae, UniProt P25382 137-515); assay: ITC
T1 sequence: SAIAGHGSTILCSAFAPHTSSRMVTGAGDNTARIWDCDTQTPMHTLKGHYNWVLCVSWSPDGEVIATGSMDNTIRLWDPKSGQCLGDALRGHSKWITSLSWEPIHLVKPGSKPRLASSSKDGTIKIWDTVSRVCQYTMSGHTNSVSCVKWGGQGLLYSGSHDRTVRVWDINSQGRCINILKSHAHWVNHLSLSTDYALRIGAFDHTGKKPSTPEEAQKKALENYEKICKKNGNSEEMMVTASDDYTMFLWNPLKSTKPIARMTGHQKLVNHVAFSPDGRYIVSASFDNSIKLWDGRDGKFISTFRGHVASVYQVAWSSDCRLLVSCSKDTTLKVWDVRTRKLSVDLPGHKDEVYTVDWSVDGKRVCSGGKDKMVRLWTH

[2] = molecular target: T2, HIS6-TEV-Rsa4 full-length (S. cerevisiae, UniProt P25382 1-515); assay: pull-down
T2 sequence: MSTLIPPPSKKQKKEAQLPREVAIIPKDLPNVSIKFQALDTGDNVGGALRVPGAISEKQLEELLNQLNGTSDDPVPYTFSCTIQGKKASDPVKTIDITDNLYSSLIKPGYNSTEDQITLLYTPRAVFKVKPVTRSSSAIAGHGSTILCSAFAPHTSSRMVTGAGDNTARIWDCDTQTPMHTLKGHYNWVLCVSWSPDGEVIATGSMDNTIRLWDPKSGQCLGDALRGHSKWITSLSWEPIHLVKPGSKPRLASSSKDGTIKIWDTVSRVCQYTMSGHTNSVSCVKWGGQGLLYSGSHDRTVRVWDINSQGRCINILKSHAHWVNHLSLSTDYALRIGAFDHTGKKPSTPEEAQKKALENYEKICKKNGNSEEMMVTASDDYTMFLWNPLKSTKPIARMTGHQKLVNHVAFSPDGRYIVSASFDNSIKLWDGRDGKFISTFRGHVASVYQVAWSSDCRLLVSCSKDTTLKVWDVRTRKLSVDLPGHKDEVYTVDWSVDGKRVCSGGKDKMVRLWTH

[3] = test system: Nsa2 shuffle strain (nsa2Δ); assay: complementation of nsa2Δ; type: cell-based, Saccharomyces cerevisiae; conditions: SDC+FOA, 30°C, 2 or 3 d
pre-60S particles [4] = assay: association with pre-60S particles; type: cell-based, Saccharomyces cerevisiae
In short: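 Wild-type yeast expressed plasmid-borne NSA2-FTpA or nsa2 Y90A-FTpA. Cells were treated with cycloheximide for 15 min and lysed with glass beads. Whole-cell lysates were fractionated on 10–50% sucrose gradients (16 h, 27,000 rpm, 0.4 ml fractions), and fractions were probed by Western blot with anti-ProtA to detect tagged Nsa2.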

[5] = test system: 60S subunit production / pre-60S composition; assay: pulse-chase labeling with affinity purification of Rpl25; type: cell-based, Saccharomyces cerevisiae
In short: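 Strain DS1-2b carried an amber-suppressor tRNA/synthetase plasmid and a GAL plasmid co-expressing 2×HA-TAG-Rpl25-FTpA with wild-type or Y90A Nsa2. After 60 min galactose induction, O-methyl-tyrosine was added as a 7 min pulse, followed by a 20 min chase with tetracycline and glucose. Rpl25 was TAP-purified, run on SDS-PAGE with Coomassie staining, and bands were identified by mass spectrometry.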

[6] = test system: 60S subunit formation and nuclear export; assay: 60S biogenesis/export upon overexpression; type: cell-based, Saccharomyces cerevisiae; conditions: galactose-containing medium, 6 h (nsa2) or 8 h (rsa4)
In short: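 Wild-type yeast carried plasmids for the 60S reporter Rpl25-EGFP and mRFP-Nop1, plus 2μ GAL-driven NSA2 alleles. Cells were shifted to galactose medium for 6 h (Nsa2), washed in water and imaged at room temperature (100× oil objective, EGFP/Cy3 filters). For profiles, cells were treated with cycloheximide for 15 min, lysed with glass beads and run on 10–50% sucrose gradients (16 h, 27,000 rpm), recorded at 254 nm.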

wild-type yeast growth = assay: dominant-negative phenotype upon GAL overexpression in wild-type yeast; type: cell-based, Saccharomyces cerevisiae; conditions: GAL promoter, galactose medium, 30°C, 2 or 3 d
[7] = test system: 25S rRNA helices H89, H90, H42; assay: UV cross-linking and analysis of cDNA; type: binding, Saccharomyces cerevisiae; conditions: in vivo UV cross-linking, % of hits
In short: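 Yeast culture was UV-irradiated to cross-link protein to RNA, then lysed with zirconia beads. Nsa2-His-TEV-ProtA was bound to IgG-Sepharose and eluted with TEV. The eluate was RNase-treated and denatured, and Nsa2 was repurified on Ni-NTA under denaturing conditions. Cross-linked RNA was ligated to 3′ and 5′ DNA linkers and sequenced; hits were mapped to rRNA helices.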

HIS6-Rsa4 WD40 domain = molecular target: T3, HIS6-Rsa4 WD40 domain (S. cerevisiae, UniProt P25382 112-515); assay: pull-down
T3 sequence: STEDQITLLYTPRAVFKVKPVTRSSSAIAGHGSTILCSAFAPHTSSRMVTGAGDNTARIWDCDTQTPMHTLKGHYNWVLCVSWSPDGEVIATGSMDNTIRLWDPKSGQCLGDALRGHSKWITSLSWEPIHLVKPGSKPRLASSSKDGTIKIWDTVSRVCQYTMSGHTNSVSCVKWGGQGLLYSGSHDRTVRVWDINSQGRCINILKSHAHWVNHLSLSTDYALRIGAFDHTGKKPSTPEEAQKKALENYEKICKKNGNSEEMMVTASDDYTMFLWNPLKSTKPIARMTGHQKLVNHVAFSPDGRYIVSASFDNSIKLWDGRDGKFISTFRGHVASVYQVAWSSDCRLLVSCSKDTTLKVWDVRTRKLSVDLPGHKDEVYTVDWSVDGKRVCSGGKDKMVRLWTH

pre-60S particles [8] = assay: affinity purification of Rpl5-FTpA constructs; type: cell-based, Saccharomyces cerevisiae; conditions: Flag-TEV-ProtA bait
In short: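 Rpl5 variants tagged with Flag-TEV-ProtA were purified from a 2-liter yeast culture pellet. Steps: IgG-Sepharose 90 min, TEV elution 120 min, FLAG beads 45 min, FLAG-peptide elution. Eluates were run alongside pre-60S particles purified via Nsa2-FTpA and FTpA-Rsa4, then analysed by SDS-PAGE and Western blot.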

Q: Does DALPTYLLDRE [Nsa2 peptide (85–95 aa, DALPTYLLDRE)] bind [1]?
A: binds

B1: MBP-Nsa2 (natural protein)
chain: MPQNDYIERHIKQHGKRLDHEERKRKREARESHKISERAQKLTGWKGKQFAKKRYAEKVSMRKKIKAHEQSKVKGSSKPLDTDGDALPTYLLDREQNNTAKAISSSIKQKRLEKADKFSVPLPKVRGISEEEMFKVIKTGKSRSKSWKRMITKHTFVGEGFTRRPVKMERIIRPSALRQKKANVTHPELGVTVFLPILAVKKNPQSPMYTQLGVLTKGTIIEVNVSELGMVTAGGKVVWGKYAQVTNEPDRDGCVNAVLLV
Q: Does B1 bind [2]?
A: binds

B2: nsa2 Y90F: Nsa2 with tyrosine 90 mutated to phenylalanine (protein)
chain: MPQNDYIERHIKQHGKRLDHEERKRKREARESHKISERAQKLTGWKGKQFAKKRYAEKVSMRKKIKAHEQSKVKGSSKPLDTDGDALPTFLLDREQNNTAKAISSSIKQKRLEKADKFSVPLPKVRGISEEEMFKVIKTGKSRSKSWKRMITKHTFVGEGFTRRPVKMERIIRPSALRQKKANVTHPELGVTVFLPILAVKKNPQSPMYTQLGVLTKGTIIEVNVSELGMVTAGGKVVWGKYAQVTNEPDRDGCVNAVLLV
modifications: left off: MBP, N-terminal, kept
Q: How did the “growth / viability (complementation)” value [3] turn out when B2 was run?
A: normal growth

B3: nsa2 Y90A: Nsa2 with tyrosine 90 mutated to alanine (protein)
chain: MPQNDYIERHIKQHGKRLDHEERKRKREARESHKISERAQKLTGWKGKQFAKKRYAEKVSMRKKIKAHEQSKVKGSSKPLDTDGDALPTALLDREQNNTAKAISSSIKQKRLEKADKFSVPLPKVRGISEEEMFKVIKTGKSRSKSWKRMITKHTFVGEGFTRRPVKMERIIRPSALRQKKANVTHPELGVTVFLPILAVKKNPQSPMYTQLGVLTKGTIIEVNVSELGMVTAGGKVVWGKYAQVTNEPDRDGCVNAVLLV
modifications: left off: MBP, N-terminal, kept
Q: B3 was tested. Which “association with pre-60S particles” value (pre-60S particles [4]; 10–50% sucrose gradient, anti-ProtA Western blot) did it give?
A: still associated with pre-60S particles; also recorded: efficiently assembled into preribosomes

Q: What about the “replacement of endogenous Nsa2 in preribosomes” value (pre-60S particles [4]; upon overexpression) of the same molecule?
A: replacement of endogenous Nsa2 within the preribosomes

Q: And the “growth / viability (complementation)” value [3]?
A: nonviable

Q: What about the “60S production in pulse-chase” value ([5]; 60-min galactose induction, 7 min Ome-Tyr pulse, 20 min chase) of the same molecule?
A: arrests 60S biogenesis

Q: What about the “enrichment of methyl-transferases Spb1 and Nop2” value ([5]; arrested preribosomal intermediate, HA-Rpl25-Flag-ProtA purification) of the same molecule?
A: strongly enriched

Q: And the “effect of overexpression on 60S biogenesis / export” value [6]?
A: defect in 60S subunit export

Q: And the “effect of overexpression on 60S biogenesis / export” value ([6]; listed as Nsa2 Y90A)?
A: specific block in nuclear export and formation of 60S subunits

Q: And the “dominant-negative phenotype upon overexpression” value (wild-type yeast growth)?
A: dominant lethal

Q: And the “dominant-negative phenotype upon overexpression” value (wild-type yeast growth; listed as Nsa2 Y90A)?
A: strong dominant-lethal phenotype

B4: MBP-Nsa2 Y90F (natural protein)
chain: MPQNDYIERHIKQHGKRLDHEERKRKREARESHKISERAQKLTGWKGKQFAKKRYAEKVSMRKKIKAHEQSKVKGSSKPLDTDGDALPTFLLDREQNNTAKAISSSIKQKRLEKADKFSVPLPKVRGISEEEMFKVIKTGKSRSKSWKRMITKHTFVGEGFTRRPVKMERIIRPSALRQKKANVTHPELGVTVFLPILAVKKNPQSPMYTQLGVLTKGTIIEVNVSELGMVTAGGKVVWGKYAQVTNEPDRDGCVNAVLLV
Q: Does B4 bind [2]?
A: binds

B5: Nsa2-His6-TEV-ProtA: Nsa2 tagged with His6-TEV-ProtA used for CRAC (protein, UniProt P40078 1-261, looked up)
Ribosome biogenesis protein …: MPQNDYIERHIKQHGKRLDHEERKRKREARESHKISERAQKLTGWKGKQFAKKRYAEKVSMRKKIKAHEQSKVKGSSKPLDTDGDALPTYLLDREQNNTAKAISSSIKQKRLEKADKFSVPLPKVRGISEEEMFKVIKTGKSRSKSWKRMITKHTFVGEGFTRRPVKMERIIRPSALRQKKANVTHPELGVTVFLPILAVKKNPQSPMYTQLGVLTKGTIIEVNVSELGMVTAGGKVVWGKYAQVTNEPDRDGCVNAVLLV
modifications: His6-TEV-ProtA tag
Q: B5 was tested. Which “CRAC hits on H42” value ([7]; rRNA helix H42) did it give?
A: 15%

Q: And the “CRAC hits on H89” value ([7]; rRNA helix H89)?
A: 60%

Q: What about the “CRAC hits on H90” value ([7]; rRNA helix H90) of the same molecule?
A: 25%

Q: Does GDALPTYLLDREQ (domain or fragment) [MBP-Nsa2 84–96 aa] bind (HIS6-Rsa4 WD40 domain)?
A: binds

B6: wild-type Rpl5: ribosomal protein Rpl5 (uL18), wild type (protein)
chain: MAFQKDAKSSAYSSRFQTPFRRRREGKTDYYQRKRLVTQHKAKYNTPKYRLVVRFTNKDIICQIISSTITGDVVLAAAYSHELPRYGITHGLTNWAAAYATGLLIARRTLQKLGLDETYKGVEEVEGEYELTEAVEDGPRPFKVFLDIGLQRTTTGARVFGALKGASDGGLYVPHSENRFPGWDFETEEIDPELLRSYIFGGHVSQYMEELADDDEERFSELFKGYLADDIDADSLEDIYTSAHEAIRADPAFKPTEKKFTKEQYAAESKKYRQTKLSKEERAARVAAKIAALAGQQ
Q: Which “co-purified particles / Syo1” value (pre-60S particles [8]) does the source give for B6 here?
A: only recovered mature 60S subunits, plus Syo1
